Measurements published in ChEMBL document CHEMBL3608301, “Phenolic Compounds from Atriplex littoralis and Their Radiation-Mitigating Activity” (J Nat Prod, 2015).

Assays:
PBL [1] = experiment: Radioprotective activity in 2-Gy gamma irradiated human PBL assessed as incidence of micronuclei in binucleated cells at 1.8 uM treated for 2 to 19 hrs followed by compound washout measured after 72 hrs by cytochalasin-B-blocked micronucleus assay (reference value: 1.2 +/- 0.03); format: functional
In short: (§1)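 Venous blood from five healthy male volunteers was γ-irradiated at 2 Gy (0.45 Gy/min) at room temperature and cultured. Compounds (0.8−7.4 μM final) were added 2 to 19 h after irradiation, at 37 °C. Cultures were then rinsed and moved to fresh RPMI 1640 for 72 h. Cytokinesis-block micronucleus assay: ≥1000 binucleated cells scored per sample (Countryman–Heddle criteria). Controls were non-treated irradiated cultures; one-way ANOVA with Tukey test.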

PBL [2] = experiment: Radioprotective activity in 2-Gy gamma irradiated human PBL assessed as incidence of micronuclei in binucleated cells at 3.7 uM treated for 2 to 19 hrs followed by compound washout measured after 72 hrs by cytochalasin-B-blocked micronucleus assay (reference value: 1.2 +/- 0.03); format: functional; in short: as §1
PBL [3] = experiment: Radioprotective activity in 2-Gy gamma irradiated human PBL assessed as incidence of micronuclei in binucleated cells at 7.4 uM treated for 2 to 19 hrs followed by compound washout measured after 72 hrs by cytochalasin-B-blocked micronucleus assay (reference value: 1.2 +/- 0.03); format: functional; in short: as §1
PBL [4] = experiment: Toxicity in 2-Gy gamma irradiated human PBL assessed as cytokinesis-block proliferation index at 1.8 uM treated for 2 to 19 hrs followed by compound washout measured after 72 hrs (reference value: 1.6 +/- 0.1); format: cell-based
PBL [5] = experiment: Toxicity in 2-Gy gamma irradiated human PBL assessed as cytokinesis-block proliferation index at 3.7 uM treated for 2 to 19 hrs followed by compound washout measured after 72 hrs (reference value: 1.6 +/- 0.1); format: cell-based
PBL [6] = experiment: Toxicity in 2-Gy gamma irradiated human PBL assessed as cytokinesis-block proliferation index at 7.4 uM treated for 2 to 19 hrs followed by compound washout measured after 72 hrs (reference value: 1.6 +/- 0.1); format: cell-based
PBL [7] = experiment: Radioprotective activity in 2-Gy gamma irradiated human PBL assessed as binucleated cells with micronuclei at 1.8 uM treated for 2 to 19 hrs followed by compound washout measured after 72 hrs by cytochalasin-B-blocked micronucleus assay (reference value: 15.5 +/- 0.6%); format: functional; in short: as §1
PBL [8] = experiment: Radioprotective activity in 2-Gy gamma irradiated human PBL assessed as binucleated cells with micronuclei at 3.7 uM treated for 2 to 19 hrs followed by compound washout measured after 72 hrs by cytochalasin-B-blocked micronucleus assay (reference value: 15.5 +/- 0.6%); format: functional; in short: as §1
PBL [9] = experiment: Radioprotective activity in 2-Gy gamma irradiated human PBL assessed as binucleated cells with micronuclei at 7.4 uM treated for 2 to 19 hrs followed by compound washout measured after 72 hrs by cytochalasin-B-blocked micronucleus assay (reference value: 15.5 +/- 0.6%); format: functional; in short: as §1
PBL [10] = experiment: Radioprotective activity in 2-Gy gamma irradiated human PBL assessed as frequency of micronuclei at 1.8 uM treated for 2 to 19 hrs followed by compound washout measured after 72 hrs by cytochalasin-B-blocked micronucleus assay relative to control; format: functional; in short: as §1
PBL [11] = experiment: Radioprotective activity in 2-Gy gamma irradiated human PBL assessed as frequency of micronuclei at 3.7 uM treated for 2 to 19 hrs followed by compound washout measured after 72 hrs by cytochalasin-B-blocked micronucleus assay relative to control; format: functional; in short: as §1
PBL [12] = experiment: Radioprotective activity in 2-Gy gamma irradiated human PBL assessed as frequency of micronuclei at 7.4 uM treated for 2 to 19 hrs followed by compound washout measured after 72 hrs by cytochalasin-B-blocked micronucleus assay relative to control; format: functional; in short: as §1
PBL [13] = experiment: Radioprotective activity in 2-Gy gamma irradiated human PBL assessed as incidence of micronuclei in 1000 binucleated cells at 1.8 uM treated for 2 to 19 hrs followed by compound washout measured after 72 hrs by cytochalasin-B-blocked micronucleus assay (reference value: 183 +/- 9.6); format: functional; in short: as §1
PBL [14] = experiment: Radioprotective activity in 2-Gy gamma irradiated human PBL assessed as incidence of micronuclei in 1000 binucleated cells at 3.7 uM treated for 2 to 19 hrs followed by compound washout measured after 72 hrs by cytochalasin-B-blocked micronucleus assay (reference value: 183 +/- 9.6); format: functional
In short: (§2)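 Venous blood from five healthy male volunteers was gamma-irradiated at 2 Gy (0.45 Gy/min) at room temperature, then cultured. Compounds (0.8–7.4 μM final) were added after irradiation for 19 h at 37 °C. Cells were rinsed and moved to fresh RPMI 1640 for 72 h. At least 1000 binucleated cells per sample were scored for micronuclei and CBPI calculated. Analysis used one-way ANOVA with Tukey test.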

PBL [15] = experiment: Radioprotective activity in 2-Gy gamma irradiated human PBL assessed as incidence of micronuclei in 1000 binucleated cells at 7.4 uM treated for 2 to 19 hrs followed by compound washout measured after 72 hrs by cytochalasin-B-blocked micronucleus assay (reference value: 183 +/- 9.6); format: functional; in short: as §2
PBL [16] = experiment: Radioprotective activity in 2-Gy gamma irradiated human PBL assessed as incidence of micronuclei in binucleated cells at 3.5 uM treated for 2 to 19 hrs followed by compound washout measured after 72 hrs by cytochalasin-B-blocked micronucleus assay (reference value: 1.2 +/- 0.03); format: functional; in short: as §1
PBL [17] = experiment: Radioprotective activity in 2-Gy gamma irradiated human PBL assessed as incidence of micronuclei in binucleated cells at 7 uM treated for 2 to 19 hrs followed by compound washout measured after 72 hrs by cytochalasin-B-blocked micronucleus assay (reference value: 1.2 +/- 0.03); format: functional; in short: as §1
PBL [18] = experiment: Toxicity in 2-Gy gamma irradiated human PBL assessed as cytokinesis-block proliferation index at 3.5 uM treated for 2 to 19 hrs followed by compound washout measured after 72 hrs (reference value: 1.6 +/- 0.1); format: cell-based
PBL [19] = experiment: Toxicity in 2-Gy gamma irradiated human PBL assessed as cytokinesis-block proliferation index at 7 uM treated for 2 to 19 hrs followed by compound washout measured after 72 hrs (reference value: 1.6 +/- 0.1); format: cell-based
PBL [20] = experiment: Radioprotective activity in 2-Gy gamma irradiated human PBL assessed as binucleated cells with micronuclei at 3.5 uM treated for 2 to 19 hrs followed by compound washout measured after 72 hrs by cytochalasin-B-blocked micronucleus assay (reference value: 15.5 +/- 0.6%); format: functional; in short: as §1
PBL [21] = experiment: Radioprotective activity in 2-Gy gamma irradiated human PBL assessed as binucleated cells with micronuclei at 7 uM treated for 2 to 19 hrs followed by compound washout measured after 72 hrs by cytochalasin-B-blocked micronucleus assay (reference value: 15.5 +/- 0.6%); format: functional; in short: as §1
PBL [22] = experiment: Radioprotective activity in 2-Gy gamma irradiated human PBL assessed as frequency of micronuclei at 3.5 uM treated for 2 to 19 hrs followed by compound washout measured after 72 hrs by cytochalasin-B-blocked micronucleus assay relative to control; format: functional; in short: as §1
PBL [23] = experiment: Radioprotective activity in 2-Gy gamma irradiated human PBL assessed as frequency of micronuclei at 7 uM treated for 2 to 19 hrs followed by compound washout measured after 72 hrs by cytochalasin-B-blocked micronucleus assay relative to control; format: functional; in short: as §1
PBL [24] = experiment: Radioprotective activity in 2-Gy gamma irradiated human PBL assessed as incidence of micronuclei in 1000 binucleated cells at 3.5 uM treated for 2 to 19 hrs followed by compound washout measured after 72 hrs by cytochalasin-B-blocked micronucleus assay (reference value: 183 +/- 9.6); format: functional; in short: as §1
PBL [25] = experiment: Radioprotective activity in 2-Gy gamma irradiated human PBL assessed as incidence of micronuclei in 1000 binucleated cells at 7 uM treated for 2 to 19 hrs followed by compound washout measured after 72 hrs by cytochalasin-B-blocked micronucleus assay (reference value: 183 +/- 9.6); format: functional; in short: as §1
PBL [26] = experiment: Toxicity in 2-Gy gamma irradiated human PBL assessed as cytokinesis-block proliferation index at 1 uM treated for 2 to 19 hrs followed by compound washout measured after 72 hrs (reference value: 1.6 +/- 0.1); format: cell-based
PBL [27] = experiment: Toxicity in 2-Gy gamma irradiated human PBL assessed as cytokinesis-block proliferation index at 2 uM treated for 2 to 19 hrs followed by compound washout measured after 72 hrs (reference value: 1.6 +/- 0.1); format: cell-based
PBL [28] = experiment: Toxicity in 2-Gy gamma irradiated human PBL assessed as cytokinesis-block proliferation index at 4 uM treated for 2 to 19 hrs followed by compound washout measured after 72 hrs (reference value: 1.6 +/- 0.1); format: cell-based
PBL [29] = experiment: Radioprotective activity in 2-Gy gamma irradiated human PBL assessed as binucleated cells with micronuclei at 1 uM treated for 2 to 19 hrs followed by compound washout measured after 72 hrs by cytochalasin-B-blocked micronucleus assay (reference value: 15.5 +/- 0.6%); format: functional; in short: as §1
PBL [30] = experiment: Radioprotective activity in 2-Gy gamma irradiated human PBL assessed as binucleated cells with micronuclei at 2 uM treated for 2 to 19 hrs followed by compound washout measured after 72 hrs by cytochalasin-B-blocked micronucleus assay (reference value: 15.5 +/- 0.6%); format: functional; in short: as §1
PBL [31] = experiment: Radioprotective activity in 2-Gy gamma irradiated human PBL assessed as binucleated cells with micronuclei at 4 uM treated for 2 to 19 hrs followed by compound washout measured after 72 hrs by cytochalasin-B-blocked micronucleus assay (reference value: 15.5 +/- 0.6%); format: functional; in short: as §1
PBL [32] = experiment: Radioprotective activity in 2-Gy gamma irradiated human PBL assessed as incidence of micronuclei in 1000 binucleated cells at 1 uM treated for 2 to 19 hrs followed by compound washout measured after 72 hrs by cytochalasin-B-blocked micronucleus assay (reference value: 183 +/- 9.6); format: functional; in short: as §1
PBL [33] = experiment: Radioprotective activity in 2-Gy gamma irradiated human PBL assessed as incidence of micronuclei in 1000 binucleated cells at 2 uM treated for 2 to 19 hrs followed by compound washout measured after 72 hrs by cytochalasin-B-blocked micronucleus assay (reference value: 183 +/- 9.6); format: functional; in short: as §1
PBL [34] = experiment: Radioprotective activity in 2-Gy gamma irradiated human PBL assessed as incidence of micronuclei in 1000 binucleated cells at 4 uM treated for 2 to 19 hrs followed by compound washout measured after 72 hrs by cytochalasin-B-blocked micronucleus assay (reference value: 183 +/- 9.6); format: functional; in short: as §1
PBL [35] = experiment: Radioprotective activity in 2-Gy gamma irradiated human PBL assessed as incidence of micronuclei in binucleated cells at 1 uM treated for 2 to 19 hrs followed by compound washout measured after 72 hrs by cytochalasin-B-blocked micronucleus assay (reference value: 1.2 +/- 0.03); format: functional; in short: as §1
PBL [36] = experiment: Radioprotective activity in 2-Gy gamma irradiated human PBL assessed as incidence of micronuclei in binucleated cells at 2 uM treated for 2 to 19 hrs followed by compound washout measured after 72 hrs by cytochalasin-B-blocked micronucleus assay (reference value: 1.2 +/- 0.03); format: functional; in short: as §1
PBL [37] = experiment: Radioprotective activity in 2-Gy gamma irradiated human PBL assessed as incidence of micronuclei in binucleated cells at 4 uM treated for 2 to 19 hrs followed by compound washout measured after 72 hrs by cytochalasin-B-blocked micronucleus assay (reference value: 1.2 +/- 0.03); format: functional; in short: as §1
PBL [38] = experiment: Radioprotective activity in 2-Gy gamma irradiated human PBL assessed as frequency of micronuclei at 1 uM treated for 2 to 19 hrs followed by compound washout measured after 72 hrs by cytochalasin-B-blocked micronucleus assay relative to control; format: functional; in short: as §1
PBL [39] = experiment: Radioprotective activity in 2-Gy gamma irradiated human PBL assessed as frequency of micronuclei at 2 uM treated for 2 to 19 hrs followed by compound washout measured after 72 hrs by cytochalasin-B-blocked micronucleus assay relative to control; format: functional; in short: as §1
PBL [40] = experiment: Radioprotective activity in 2-Gy gamma irradiated human PBL assessed as frequency of micronuclei at 4 uM treated for 2 to 19 hrs followed by compound washout measured after 72 hrs by cytochalasin-B-blocked micronucleus assay relative to control; format: functional; in short: as §1

OC[C@H]1O[C@@H](Oc2ccc(O)cc2)[C@H](O)[C@@H](O)[C@@H]1O [ARBUTIN]
Activity (PBL [1]): 1.3 | Activity (PBL [2]): 1.3 | Activity (PBL [3]): 1.2 | Activity (PBL [4]): 1.7 | Activity (PBL [5]): 1.8 | Activity (PBL [6]): 1.6 | Activity (PBL [7]): 15.1% | Activity (PBL [8]): 15% | Activity (PBL [9]): 15.8% | Activity (PBL [10]): 104.5% | Activity (PBL [11]): 103.4% | Activity (PBL [12]): 107.8% | Activity (PBL [13]): 191.2 | Activity (PBL [14]): 189.3 | Activity (PBL [15]): 197.2

OC[C@H]1O[C@@H](OCc2ccc(O)cc2)[C@H](O)[C@@H](O)[C@@H]1O
Activity (PBL [1]): 1.2 | Activity (PBL [16]): 1.2 | Activity (PBL [17]): 1.2 | Activity (PBL [4]): 1.7 | Activity (PBL [18]): 1.8 | Activity (PBL [19]): 1.7 | Activity (PBL [7]): 13.1% | Activity (PBL [20]): 13.1% | Activity (PBL [21]): 13.6% | Activity (PBL [10]): 85.5% | Activity (PBL [22]): 85.1% | Activity (PBL [23]): 87% | Activity (PBL [13]): 156.4 | Activity (PBL [24]): 155.7 | Activity (PBL [25]): 159.2

COc1cc(-c2oc3cc(O)c(OC)c(O)c3c(=O)c2O[C@@H]2O[C@H](CO)[C@@H](O)[C@H](O)[C@H]2O)ccc1O
Activity (PBL [26]): 1.6 | Activity (PBL [27]): 1.6 | Activity (PBL [28]): 1.6 | Activity (PBL [29]): 12.1% | Activity (PBL [30]): 11.7% | Activity (PBL [31]): 12.3% | Activity (PBL [32]): 141.8 | Activity (PBL [33]): 139.3 | Activity (PBL [34]): 148 | Activity (PBL [35]): 1.2 | Activity (PBL [36]): 1.2 | Activity (PBL [37]): 1.2 | Activity (PBL [38]): 77.5% | Activity (PBL [39]): 76.1% | Activity (PBL [40]): 80.9%
